# Compound activity deposited in PubChem BioAssay by Johns Hopkins Ion Channel Center.
# The list is not random: actives were taken first. Their share in the collection is about 3.7%.
# KCNK9 block: KCNK9 potassium channel inhibitors, primary screen, HEK293 cells, thallium flux. hit rate 1.2% among 310,000. AID 488922, 2010. FluxOR thallium flux fluorescence; stronger effect = lower value. B-score at 10 µM. Potassium channel subfamily K member 9 (Homo sapiens), Q9NPC2;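 active means ratio B-score over 3 SD below the library mean, with starting fluorescence within 5 SD of its mean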;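 further: negative B-score means less thallium flux so channel inhibition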
# Target sequence (Q9NPC2 whole entry, looked up): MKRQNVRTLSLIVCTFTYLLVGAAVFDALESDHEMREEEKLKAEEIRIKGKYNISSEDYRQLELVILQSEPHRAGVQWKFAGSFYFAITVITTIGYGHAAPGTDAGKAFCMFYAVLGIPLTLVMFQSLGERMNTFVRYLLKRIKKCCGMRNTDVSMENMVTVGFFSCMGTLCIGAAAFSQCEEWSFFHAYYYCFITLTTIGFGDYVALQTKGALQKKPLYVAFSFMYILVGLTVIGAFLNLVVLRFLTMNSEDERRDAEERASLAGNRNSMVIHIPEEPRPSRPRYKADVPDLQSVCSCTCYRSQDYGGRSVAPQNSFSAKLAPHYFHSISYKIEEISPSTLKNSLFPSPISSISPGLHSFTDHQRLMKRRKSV
# KCNQ1 act: potentiators or activators of KCNQ1 channel, primary screen, cell-based, thallium flux, high-throughput; CHO-K1 KCNQ1, thallium flux FluxOR fluorescence; stronger effect = higher value; B-score at 10 µM; AID 2648, 2010; hit rate 0.35% among 310,000; Potassium voltage-gated channel subfamily KQT member 1 (Homo sapiens), P51787;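 active means fluorescence ratio B-score, a plate-corrected score, at least three library SD, with initial intensity B-score within 5 SD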
#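 assay system = KCNQ1-transfected CHO-K1 cells | medium = assay buffer with matched DMSO | probe or stimulus = depolarizing K+/Tl+ stimulus, K2SO4 and Tl2SO4 each 12.5 mM in 5x stock | dosing = single dose | incubation = dye 90 min, compound 20 min, room temperature | detection = kinetic FluxOR fluorescence, 10 s baseline plus 110 s post-stimulus | evaluation = ratio B score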
# Kir21 block: inhibitors of mouse Kir2.1 inward-rectifier potassium channel; Inward rectifier potassium channel 2 (Mus musculus), P35561; HEK293-Kir2.1, FluxOR thallium flux fluorescence; stronger effect = lower value; B-score at 10 µM; hit rate 0.85% among 310,000; AID 1672, 2009;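 active means fluorescence ratio B-score at or below minus 3 SD of library scores, with starting-brightness B-score within 2 SD, cut at about -4.2 in these data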;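 further: channel flux triggered by added potassium and thallium sulfate stimulus; B-score of peak minus minimum fluorescence over baseline after thallium stimulus; more negative B-score means stronger Kir2.1 block with less thallium influx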
# hERG protect: hERG rescue from dofetilide block, primary screen, cell-based, CHO-hERG, FluxOR thallium flux, dofetilide IC70 | AID 1511, 2009 | Voltage-gated inwardly rectifying potassium channel KCNH2 (Homo sapiens), Q12809 | activation (rescue from dofetilide block), less the hit threshold, % at 10 µM | dofetilide IC70 present | hit rate 0.51% among 310,000;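 active means activation above the mean of controls blocked by dofetilide plus 5 SD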;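 further: thallium influx through hERG after potassium depolarization seen as dye fluorescence rise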
# KCNQ1 inh: inhibitors of human KCNQ1 channel, primary screen, cell-based, thallium flux, high-throughput; CHO-K1 KCNQ1, FluxOR thallium flux fluorescence; stronger effect = higher value; B-score at 10 µM; hit rate 1.3% among 310,000;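 active means compounds whose thallium flux B-score, printed positive for inhibition, exceeds three library SD while starting fluorescence stays within three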;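 further: channel opened by potassium depolarization with thallium stimulus after 20 min compound exposure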
# KCNK3 block: human KCNK3 channel inhibitors, primary screen, CHO cells, FluxOR thallium flux, B-score; Potassium channel subfamily K member 3 (Homo sapiens), O14649; FluxOR fluorescence; stronger effect = lower value; B-score at 10 µM; hit rate 0.84% among 340,000;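 active means B-score under library mean minus 4 SD, starting fluorescence ratio at most library mean plus 5 SD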;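 further: more negative B-score means stronger inhibition of thallium flux through KCNK3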
# * marks the source's active call; other numbers are inactive results; i = inactive; . = not tested or not shown.
SMILES,KCNK9 block,KCNQ1 act,Kir21 block,hERG protect,KCNQ1 inh,KCNK3 block
Cc1ccc2nc(NC(=S)NC(=O)c3cccs3)sc2c1,i,17*,-1.32,10.2*,i,i
CCCn1c(=O)c(C(=O)NCCCc2ccccc2)c(O)c2ccccc21,i,i,-0.32,-6.0,7*,i
COc1ccc(/C=C2\C(=O)ON=C2c2ccccc2)cc1,i,i,0.11,-6.1,i,i
O=C1ON=C(c2ccccc2)/C1=C/c1ccc(O)c(O)c1,i,i,-5.22*,-15.7,i,i
CC(C)OCCCNC(=O)c1ccc(NC(=O)C2CCCO2)cc1 (stereo unspecified),i,i,0.04,-11.7,i,i
COc1ccc(-c2oc3ccccc3c(=O)c2OCC(=O)O)cc1,i,i,1.04,-8.6,i,i
Cc1ccc(NC(=O)c2cc(C)n(-c3cccc(C)c3)c2C)cc1,i,i,0.15,-11.1,i,i
Cc1cc(C)n(-c2c(C)[nH]c3ccccc23)n1,i,i,-4.21*,-3.8,i,i
CSCCOC(=O)C1=C(C)NC(=O)CC1c1ccccc1Cl (stereo unspecified),i,i,-5.53*,-6.1,i,i
CC1CCCC(n2c(=S)[nH]c3ccccc3c2=O)C1C (stereo unspecified),i,41*,1.05,0.5,i,i
CN(Cc1ccc(C(C)(C)C)cc1)C(=O)c1ccc2c(c1)OCO2,.,.,.,.,.,i
O=C(COc1ccc(Cl)cc1)NC1CC1,i,i,0,0.5,i,i
CC(Sc1ccc(Cl)cc1)C(=O)Nc1ccc2c(c1)OCO2 (stereo unspecified),i,i,-0.31,-7.5,i,i
C[C@H](CO)N1C[C@H](C)[C@@H](CN(C)Cc2ccccc2)Oc2c(NC(=O)Cc3ccccc3)cccc2C1=O,.,.,.,.,.,i
CC(C)NC(=O)Nc1ccc2c(c1)C(=O)N([C@H](C)CO)C[C@H](C)[C@@H](CN(C)S(=O)(=O)c1ccc(F)cc1)O2,.,.,.,.,.,i
CC(Cc1cccs1)NC(=O)Nc1ccc(F)cc1 (stereo unspecified),-6.62*,i,0.29,-12.1,i,i
c1ccc(CSc2snnc2-c2ccccc2)cc1,i,i,-2.11,-5.5,i,i
O=C(O)CNS(=O)(=O)c1ccc(Br)s1,i,i,-1.09,-5.9,i,i
CCOCCCNCc1ccc(OCc2ccccc2Cl)cc1,i,i,-4.33*,-6.3,i,i
O=C(NC(=S)N1CCN(C/C=C/c2ccccc2)CC1)c1c(F)cccc1F,i,7*,0.01,-3.6,i,i
COc1ccccc1/C=C(/C(=O)OCC(=O)NCc1ccccc1)c1ccccc1,-7.97*,i,0.13,-11.9,7*,i
Oc1c(Cl)cc(Cl)cc1Sc1cc(Cl)cc(Cl)c1O,i,105*,0.96,43.0*,i,.
CC1CCCC(C)N1CC(O)COc1c(F)cc(Br)cc1F (stereo unspecified),i,i,1.44,-7.5,i,i
Cc1nc(N2CCN(C)CC2)c2c(C)c(C(=O)Nc3ccc(C)c(F)c3)sc2n1,i,i,-6*,-10.1,i,i
O=C(COC(=O)[C@@H]1CCCN1S(=O)(=O)c1ccccc1F)Nc1ccc(OC(F)F)cc1,i,i,0.05,-10.9,i,i
SMILES,KCNK9 block,KCNQ1 act,Kir21 block,hERG protect,KCNQ1 inh,KCNK3 block
O=C(c1cccc(S(=O)(=O)N2CCc3ccccc32)c1)N1CCc2ccccc2C1,.,.,.,.,.,-9.42*
O=C(COC(=O)/C=C/c1ccccc1)NC1CCCCCC1,.,.,.,.,.,i
CCn1c(=O)c(C(=O)NNS(=O)(=O)c2ccc(C)cc2)c(O)c2ccccc21,i,i,0.22,-7.3,i,i
c1ccc(CNCCC(Cc2ccccc2)c2ccco2)cc1 (stereo unspecified),i,i,-11.8*,-13.7,i,i
CCN1/C(=C\C=C(C(C)=O)C(C)=O)Sc2ccccc21,i,i,-7.31,-22.4,8*,i
COc1cc(C(=O)c2nccc3cc(OC)c(OC)cc23)c([N+](=O)[O-])cc1OC,i,i,1.69,5.9*,i,i
Cc1ccc(S(=O)(=O)N(C)c2ccc(OC(=O)c3cccs3)cc2)cc1,.,.,.,.,.,-9.53*
O=C(N/N=C/c1sc(N2CCOCC2)nc1-c1ccccc1)c1cccc(S(=O)(=O)N2CCCC2)c1,i,i,-0.5,-9.1,6*,i
Cc1cccc(-n2ccnc2SCC(=O)Nc2cccc(S(=O)(=O)NC3=NCCC3)c2)c1C,.,.,.,.,.,i
CCCCc1nc2ccccc2c(C(=O)O)c1C,i,i,0.81,-11.0,i,i
CN(CC(O)CN)CC(O)CN1CCCCC1 (stereo unspecified),i,i,-0.29,5.7*,i,i
CC(C)=CCC/C(C)=C/CCC(C)NCCN1CCNCC1 (stereo unspecified),i,i,-7.37*,-13.1,i,.
O=C(c1ccc(Br)cc1)N1CCCc2ccccc21,i,i,1.42,-11.3,i,i
Cc1cccc(OCC(O)Cn2c(N3CCCCC3)nc3c2c(=O)n(C)c(=O)n3C)c1 (stereo unspecified),i,i,0.99,-0.8,i,i
COc1ccccc1CCC(=O)Nc1cccc(S(=O)(=O)N2CCCCCC2)c1,i,i,-1.39,-12.7,6*,i
Cc1ccc(CSc2nnc(CCCCCNC(=O)OC(C)(C)C)o2)cc1,i,i,-3.07,-8.5,i,i
O=C(Nc1ccc(Br)cn1)c1cccc2ccccc12,i,i,2.51,-3.9,i,i
CN(C)C(=O)C(CCN1CCC(O)(c2ccc(Cl)cc2)CC1)(c1ccccc1)c1ccccc1,i,i,-4.9*,-14.0,i,i
CC(C)CC(C(=O)NC1CCCC1)N(Cc1cccs1)C(=O)c1snc(C(N)=O)c1N (stereo unspecified),i,i,-0.41,-31.8,i,i
CCC1(C(=O)O)NC(c2cc(OC)ccc2O)C2C(=O)N(Cc3ccccc3)C(=O)C21 (stereo unspecified),i,i,-0.01,5.5*,i,i
Cc1ccc(S[C@@H](CCN2CC[C@H](C(C)(C)C)CCC2=O)c2ccccc2)cc1,i,i,-0.9,-5.7,7*,i
COc1ccc(-c2cc(C(F)F)n3ncc(C(=O)Nc4cccc(S(=O)(=O)N5CCOCC5)c4)c3n2)cc1,i,i,-1.17,-13.5,i,i
